For two molecules, GI50, inhibition and IC50 results are on record in ChEMBL document CHEMBL4706565, “Anti-glioma effects of 2-aminothiophene-3-carboxamide derivatives, ANO1 channel blockers” (Eur J Med Chem, 2020).

A word on the GI50: it is the concentration at which growth is held to half of that of the control. The inhibition is the share of the control response that was lost under treatment. Read a low inhibition as little suppression. In general, IC50 refers to the midpoint of a concentration-inhibition curve.

A short description of data set [1]: Antiproliferative activity against mouse primary astrocytes assessed as reduction in cell viability measured after 72 hrs by Celltiter-Glo luminescent assay. The data set is classed as cell-based, Astrocyte. An outline of the steps: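 Primary astrocytes isolated from adult mouse brain by a previously reported method. 5.0×10^3 cells/well, compound as 1:4 serial DMSO dilutions, CellTiter-Glo viability at 72 h.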
For orientation: In ATP-based viability assays light output follows the ATP content of the culture.

In data set [2] the target is T1, Anoctamin-1 (Homo sapiens) (UniProt Q5XXA6).
T1 sequence (whole entry): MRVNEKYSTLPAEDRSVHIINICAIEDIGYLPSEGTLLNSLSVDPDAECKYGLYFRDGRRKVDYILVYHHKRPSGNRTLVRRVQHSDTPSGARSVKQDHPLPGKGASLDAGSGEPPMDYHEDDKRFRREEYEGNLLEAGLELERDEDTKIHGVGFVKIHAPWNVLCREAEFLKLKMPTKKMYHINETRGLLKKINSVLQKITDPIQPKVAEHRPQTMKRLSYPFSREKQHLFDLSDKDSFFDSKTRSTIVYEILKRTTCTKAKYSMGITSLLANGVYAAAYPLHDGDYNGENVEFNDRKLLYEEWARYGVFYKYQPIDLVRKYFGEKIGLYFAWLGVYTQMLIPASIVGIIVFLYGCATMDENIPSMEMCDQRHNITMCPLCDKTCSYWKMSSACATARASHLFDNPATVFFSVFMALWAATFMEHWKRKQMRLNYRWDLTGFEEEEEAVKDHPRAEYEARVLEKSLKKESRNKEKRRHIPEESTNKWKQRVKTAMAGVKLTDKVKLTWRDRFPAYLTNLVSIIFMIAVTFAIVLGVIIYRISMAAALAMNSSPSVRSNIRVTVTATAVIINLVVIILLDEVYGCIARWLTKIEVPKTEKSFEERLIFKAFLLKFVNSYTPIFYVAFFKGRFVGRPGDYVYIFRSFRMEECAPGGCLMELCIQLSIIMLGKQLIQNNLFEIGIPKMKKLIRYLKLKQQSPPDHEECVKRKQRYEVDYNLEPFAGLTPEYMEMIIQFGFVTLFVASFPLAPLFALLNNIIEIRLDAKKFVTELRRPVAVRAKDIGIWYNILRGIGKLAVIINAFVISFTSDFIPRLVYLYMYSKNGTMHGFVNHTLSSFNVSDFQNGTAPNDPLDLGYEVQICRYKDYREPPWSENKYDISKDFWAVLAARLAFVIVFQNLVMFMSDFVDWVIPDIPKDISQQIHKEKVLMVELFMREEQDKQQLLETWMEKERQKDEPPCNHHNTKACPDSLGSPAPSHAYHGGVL
The experiment in a line: Inhibition of human ANO1 channel expressed in HEK293 cells at 10 uM incubated for 10 mins by FLIPR assay relative to control. The data set is classed as cell-based. The gist of the method: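 HEK293 cells expressing human ANO1, 50,000 cells/well, plated overnight. Loaded with FLIPR Red membrane-potential dye in HEPES-buffered saline (pH 7.4) for 40-60 min at room temperature. Compound added for 10 min at room temperature, final DMSO 0.5%.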

Data set [3] has as its target T2, Anoctamin-2 (Mus musculus, UniProt Q8CFW1).
T2 sequence (Q8CFW1 whole entry): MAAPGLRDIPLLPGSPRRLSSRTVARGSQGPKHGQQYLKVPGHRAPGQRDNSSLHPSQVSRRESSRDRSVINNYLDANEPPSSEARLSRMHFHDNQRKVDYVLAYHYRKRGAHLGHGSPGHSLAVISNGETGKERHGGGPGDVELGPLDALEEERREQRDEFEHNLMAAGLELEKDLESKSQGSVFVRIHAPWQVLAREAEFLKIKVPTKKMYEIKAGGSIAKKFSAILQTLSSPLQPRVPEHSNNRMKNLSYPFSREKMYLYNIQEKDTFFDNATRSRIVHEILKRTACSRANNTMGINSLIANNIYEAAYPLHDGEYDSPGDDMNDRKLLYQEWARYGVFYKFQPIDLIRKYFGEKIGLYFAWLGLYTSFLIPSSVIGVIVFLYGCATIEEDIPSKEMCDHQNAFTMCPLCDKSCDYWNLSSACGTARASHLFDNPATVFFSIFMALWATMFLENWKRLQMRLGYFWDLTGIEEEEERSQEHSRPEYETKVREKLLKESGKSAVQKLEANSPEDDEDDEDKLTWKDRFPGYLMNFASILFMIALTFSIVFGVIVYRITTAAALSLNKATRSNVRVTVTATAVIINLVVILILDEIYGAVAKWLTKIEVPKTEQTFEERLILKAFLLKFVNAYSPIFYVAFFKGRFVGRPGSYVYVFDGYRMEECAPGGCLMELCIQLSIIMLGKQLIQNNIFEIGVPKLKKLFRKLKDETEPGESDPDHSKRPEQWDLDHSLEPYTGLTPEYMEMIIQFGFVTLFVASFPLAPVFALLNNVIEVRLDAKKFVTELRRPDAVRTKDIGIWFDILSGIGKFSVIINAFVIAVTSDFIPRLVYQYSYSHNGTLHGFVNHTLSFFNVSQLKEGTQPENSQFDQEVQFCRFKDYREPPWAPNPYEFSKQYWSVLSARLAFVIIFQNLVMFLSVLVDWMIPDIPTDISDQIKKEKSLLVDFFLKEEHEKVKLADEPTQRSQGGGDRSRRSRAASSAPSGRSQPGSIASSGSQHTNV
The experiment in a line: Inhibition of GFP-fused mouse ANO2 channel expressed in HEK293A cells assessed as inhibition of channel current amplitude at membrane potential of +80 mV by patch clamp electrophysiology assay. In kind it is cell-based, HEK293-A. An outline of the steps:
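Whole-cell recording at room temperature in HEK293A cells transfected with GFP-mANO1, GFP-mANO2 or GFP-mTTYH1. 1 s ramps from +80 to -80 mV, holding potential -10 mV. For ANO1/ANO2: pipette CsCl 146 mM with Ca-EGTA-NMDG, pH 7.3; bath NaCl-based, pH 7.3. For TTYH1: Tris-aspartate pipette (pH 7.2) and Tris-HCl bath (pH 7.4), with […] and BaCl2 added to block K+ channels, and hypotonic (220 mOsm/kg) bath. Washout recordings assessed reversibility.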

The subject of data set [4] is U-87 MG. The data set can be described thus: Antiproliferative activity against human U87MG cells overexpressing ANO1 assessed as reduction in cell viability measured after 72 hrs by Celltiter-glo assay. The data set is classed as functional, U-87MG ATCC. The gist of the method: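 5.0×10^3 cells/well seeded, overnight, then compounds added as 1:4 serial dilutions in DMSO; viability read after 72 h with CellTiter-Glo luminescence. GI50 from fitted dose-response curves; triplicate wells, SD from three independent experiments. DMEM for U251 and U138, MEM for U87MG, both with 10% FBS and pen/strep, 37 °C, 5% CO2.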

In the case of `CC(C)(C)C(=O)Nc1sc2c(c1C(N)=O)CCC(C(C)(C)C)C2` (stereo not drawn), the concentration for 50% growth inhibition (GI50) at 72 h in data set [1] was 94.8 µM. Also, the inhibition in data set [2] was determined as 86.9%. In addition, the IC50 in data set [3] turned out to be 15.4 µM. Also, the GI50 in data set [4] worked out at 31.5 µM.
For `NC(=O)c1c(NC(=S)NC(=O)c2ccc(Cl)cc2)sc2c1CCC2`, in that order: 45.1 µM, 72.2%, 7.43 µM and 23.8 µM.
